Source: PubChem BioAssay
MC4R barr agon: activates human MC4R beta-arrestin recruitment; U2OS MC4R beta-arrestin complementation, luminescence; percent of melanotan II response, DMSO zero; P32245; AID 540308; actives 0.98% (n = 360,000); activation, % at 8.9 µM;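 active means activation above a per-plate cutoff, the mean activation of sample wells on that plate plus 3 SD, cut at about 8% in these data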
Target sequence (P32245 whole entry, looked up): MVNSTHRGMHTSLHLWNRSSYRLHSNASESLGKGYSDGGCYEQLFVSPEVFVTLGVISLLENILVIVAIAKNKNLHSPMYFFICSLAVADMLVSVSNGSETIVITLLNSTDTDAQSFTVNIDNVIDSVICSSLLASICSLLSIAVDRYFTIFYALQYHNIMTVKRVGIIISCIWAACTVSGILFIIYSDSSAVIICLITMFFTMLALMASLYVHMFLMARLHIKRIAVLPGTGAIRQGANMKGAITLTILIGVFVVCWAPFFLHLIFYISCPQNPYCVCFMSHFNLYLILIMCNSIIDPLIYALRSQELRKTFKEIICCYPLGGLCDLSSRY
HTR2A ag: agonists of mouse serotonin 5-HT2A receptor (HTR2A) | P35363 | CHO-K1 mHTR2A beta-arrestin complementation, luminescence; percent of 30 µM serotonin response | activation, % at 7.6 µM | actives 0.66% (n = 360,000) | AID 624169;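 active means activation above a run cutoff, the mean activation of all tested compounds plus 3 SD, cut at about 14% in these data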
MC4R antag cAMP: human MC4R antagonism in cAMP assay | P32245 | MC4R-expressing cells, MTII-stimulated cAMP, LANCE TR-FRET | inhibition, % at 6.5 µM | actives 0.48% (n = 360,000) | AID 540295;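 active means inhibition above its plate's cutoff, the mean of tested wells on that plate plus 3 SD, cut at about 29% in these data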
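Material: human MC4R-expressing U2OS cells. Probe or stimulus: Melanotan II challenge. Dosing: 6.5 µM single dose. Times: 30-min compound, 1-h challenge, 1-h detection, room temperature. Technique: TR-FRET with Eu-cAMP and labeled anti-cAMP, 671 nm. Replication: singlicate.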
EBI2 antag: antagonists of human EBI2 receptor; P32249; EBI2 beta-arrestin recruitment, luminescence, 7a,25-OHC stimulated; inhibition, % at 5 µM; actives 0.81% (n = 360,000); in the data active means inhibition above about 38%;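 further: enzyme fragment complementation signal reports receptor beta-arrestin coupling in cells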
Target sequence (P32249 whole entry, looked up, the tested form may be a part): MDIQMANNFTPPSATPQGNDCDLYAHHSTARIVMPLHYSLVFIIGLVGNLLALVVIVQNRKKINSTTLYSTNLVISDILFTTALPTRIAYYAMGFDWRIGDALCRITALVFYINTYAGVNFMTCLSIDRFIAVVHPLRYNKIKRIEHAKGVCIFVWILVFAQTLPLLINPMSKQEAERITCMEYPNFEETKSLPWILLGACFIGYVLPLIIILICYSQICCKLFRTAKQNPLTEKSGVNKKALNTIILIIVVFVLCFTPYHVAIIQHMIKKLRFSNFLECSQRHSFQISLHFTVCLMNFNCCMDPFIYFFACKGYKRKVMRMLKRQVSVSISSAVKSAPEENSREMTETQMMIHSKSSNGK
OPRM1 ag: counter-screen for mouse HTR2A agonists: human mu opioid receptor agonists; shares compounds with HTR2A ag; actives 5.3% (n = 2,300); activation, % at 9.3 µM; U2OS OPRM1 beta-arrestin PathHunter, luminescence; DMSO 0%, DAMGO 9.3 µM 100%;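 active means mean activation above the mean of DMSO-only wells plus 3 SD, cut at about 0.5% in these data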
HTR2A ag conf: mouse HTR2A agonism confirmed; AID 624381; actives 19% (n = 2,300); shares compounds with HTR2A ag; activation, % at 7.6 µM; CHO-K1 PathHunter beta-arrestin recruitment, luminescence; DMSO 0%, 30 µM serotonin 100%;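 active means mean activation across triplicates above the hit threshold derived in the original primary screen, cut at about 15% in these data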
EBI2 antag conf: confirmation of human EBI2 receptor antagonists; shares compounds with EBI2 antag; EBI2 beta-arrestin luminescence, 7a,25-OHC antagonism; inhibition, % at 5 µM; actives 29% (n = 2,400); AID 651997;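 active means inhibition of at least 50%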
EBI2 agonist: EBI2 agonism counter-screen. shares compounds with EBI2 antag. EBI2-expressing cells, agonist mode, luminescence, 60 min; 0% vehicle, 100% 7α,25-dihydroxycholesterol control. activation, % at 5 µM. 2,400 tested, under 10 active. AID 652000;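 active means activation of at least 50%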
bGal cs: beta-galactosidase inhibition counter-screen. actives 1% (n = 2,400). purified beta-galactosidase, luminescent Galacton Star, 15 min. shares compounds with EBI2 antag. inhibition, % at 5 µM. AID 652176;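 active means replicate-average signal at least 3 plate SD below neutral wells, shown as high inhibition, flagging enzyme-inhibiting false positives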;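 further: higher means stronger loss of beta-gal luminescence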
A number is an active result. A selection: hits, their analogues and other compounds. The true share with any hit is near 2.8%.

How did O=C(COc1ccc(Br)cc1)N/N=C1/SCC(=O)N1Cc1ccccc1 do in these assays?
MC4R barr agon: inactive; HTR2A ag: inactive; MC4R antag cAMP: inactive; EBI2 antag: 49; EBI2 antag conf: inactive; EBI2 agonist: inactive; bGal cs: inactive

How did CCOc1ccc(N(CC(=O)N2CCc3ccccc32)S(=O)(=O)c2c(C)noc2C)cc1 do in these assays?
MC4R barr agon: inactive; HTR2A ag: inactive; MC4R antag cAMP: inactive; EBI2 antag: inactive

What do the screens show for `CC(C)c1ccc(NC2CCCN(C(=O)c3ccnc(Cl)c3)C2)cc1` (configuration not stated)?
MC4R barr agon: inactive; HTR2A ag: inactive; MC4R antag cAMP: inactive; EBI2 antag: inactive

Results for COc1cccc(C2=Cc3ccc(F)cc3C(CC(C)=O)N2c2ccc(C#CC3(O)CCCCC3)cc2)c1 (configuration not stated) ?
HTR2A ag: inactive; EBI2 antag: inactive

Results for COc1ccc(Cc2c(-c3ccc(F)cc3)nc3c(C)cc(Br)cn23)c(C)c1 ?
HTR2A ag: inactive; EBI2 antag: inactive

Results for O=C(O)C1CC1C(=O)N1CCN(c2ccc(Cl)c(Cl)c2)CC1 (configuration not stated) ?
MC4R barr agon: inactive; HTR2A ag: 36; MC4R antag cAMP: inactive; EBI2 antag: inactive; OPRM1 ag: inactive; HTR2A ag conf: 19

Results for CC(=O)c1cccc(NC(=O)CSc2nnc(-c3ccc(S(=O)(=O)N4CCCC4)cc3)o2)c1 ?
MC4R barr agon: inactive; HTR2A ag: inactive; MC4R antag cAMP: inactive; EBI2 antag: inactive

What do the screens show for `Cc1ccc(/C=N/NC(=O)c2nnn(-c3nonc3N)c2CSc2ccccc2)s1`?
MC4R barr agon: inactive; HTR2A ag: inactive; MC4R antag cAMP: inactive; EBI2 antag: inactive

Results for CC(=O)c1ccc(N2CCN(C(=O)c3cc(-c4ccncc4)nc4ccc(Cl)cc34)CC2)cc1 ?
MC4R barr agon: inactive; HTR2A ag: 14.8; MC4R antag cAMP: inactive; EBI2 antag: 45.2; OPRM1 ag: inactive; HTR2A ag conf: inactive; EBI2 antag conf: inactive; EBI2 agonist: inactive; bGal cs: inactive

What do the screens show for `Cc1ccc(C2CC(c3ccccc3)=NN2C(=O)CSc2nnc(-c3ccc(Cl)cc3)o2)o1` (configuration not stated)?
MC4R barr agon: inactive; HTR2A ag: inactive; MC4R antag cAMP: inactive; EBI2 antag: 42; EBI2 antag conf: inactive; EBI2 agonist: inactive; bGal cs: inactive

Results for CCc1ccc(OCC(=O)NCCOc2ccccc2)cc1 ?
MC4R barr agon: inactive; HTR2A ag: inactive; MC4R antag cAMP: inactive; EBI2 antag: inactive

Results for O=C(/C=C/c1ccc([N+](=O)[O-])cc1)N1CCN(S(=O)(=O)c2ccccc2)CC1 ?
MC4R barr agon: inactive; HTR2A ag: 17.6; MC4R antag cAMP: inactive; EBI2 antag: 90.4; OPRM1 ag: inactive; HTR2A ag conf: inactive; EBI2 antag conf: 61.5; EBI2 agonist: inactive; bGal cs: inactive

What do the screens show for `C[C@H](CO)N1C[C@H](C)[C@H](CN(C)Cc2cncnc2)Oc2cc(Br)ccc2S1(=O)=O`?
MC4R barr agon: inactive; HTR2A ag: 18; MC4R antag cAMP: inactive; EBI2 antag: inactive; OPRM1 ag: inactive; HTR2A ag conf: inactive

Results for C=C(C)C1CC=C(CN2CCC(C(=O)OCC)CC2)CC1 (configuration not stated) ?
MC4R barr agon: inactive; HTR2A ag: 17.8; MC4R antag cAMP: inactive; EBI2 antag: inactive; OPRM1 ag: inactive; HTR2A ag conf: 26.1

How did Nc1nc2ccc(Cl)cc2cc1C(=O)NCCCN1CCOCC1 do in these assays?
HTR2A ag: inactive; EBI2 antag: inactive

What do the screens show for `C#CCOCCOCCOCCNc1nc(N2CCN(C(=O)CCCCCCCCCCNC(=O)[C@@H](CCC(=O)O)n3cc(CCCCCN)nn3)CC2)nc(N2CCN(C(=O)CCCCCCCCCCNC(=O)[C@H]([C@@H](C)CC)n3cc(CCCCCN)nn3)CC2)n1`?
MC4R barr agon: inactive; HTR2A ag: inactive; MC4R antag cAMP: inactive; EBI2 antag: inactive

Results for Cn1c(CCNC(=O)c2cccs2)nnc1SCC(=O)Nc1nc(-c2ccccc2)cs1 ?
MC4R barr agon: inactive; HTR2A ag: inactive; MC4R antag cAMP: inactive; EBI2 antag: inactive

Results for COc1ccc(/C=C/C(=O)c2ccc(OC)cc2OC)cc1 ?
MC4R barr agon: inactive; HTR2A ag: inactive; MC4R antag cAMP: inactive; EBI2 antag: inactive

Results for COc1ccc(CNC(=O)c2sc(=O)n(Cc3ccc(C)cc3)c2C)cc1 ?
MC4R barr agon: inactive; HTR2A ag: inactive; MC4R antag cAMP: inactive; EBI2 antag: inactive

What do the screens show for `O=C(COc1ccc(Br)cc1)N1CCN(c2ncccn2)CC1`?
MC4R barr agon: inactive; HTR2A ag: inactive; MC4R antag cAMP: inactive; EBI2 antag: 94; EBI2 antag conf: 79; EBI2 agonist: inactive; bGal cs: inactive

What do the screens show for `COc1ccc(S(=O)(=O)N2CCOC2CNC(=O)C(=O)NCCc2ccccc2)cc1C` (configuration not stated)?
MC4R barr agon: inactive; HTR2A ag: 16; MC4R antag cAMP: inactive; EBI2 antag: inactive; OPRM1 ag: inactive; HTR2A ag conf: inactive

Results for CC(C)CCN(C(=O)Nc1ccc(Cl)cc1)C1CCN(C(C)C)CC1 ?
MC4R barr agon: inactive; HTR2A ag: inactive; MC4R antag cAMP: inactive; EBI2 antag: inactive

What do the screens show for `O=C(COc1ccc(Cl)cc1)N1CCN(C(=O)c2cccc(F)c2)CC1`?
MC4R barr agon: inactive; HTR2A ag: inactive; MC4R antag cAMP: inactive; EBI2 antag: 86; EBI2 antag conf: 68; EBI2 agonist: inactive; bGal cs: inactive

What do the screens show for `CCOc1ccc(NC(=S)N2c3ccccc3CC2C)cc1` (configuration not stated)?
MC4R barr agon: inactive; HTR2A ag: 15.9; MC4R antag cAMP: inactive; EBI2 antag: 65.5; OPRM1 ag: inactive; HTR2A ag conf: inactive; EBI2 antag conf: inactive; EBI2 agonist: inactive; bGal cs: inactive

What do the screens show for `Cc1cc(Cl)ccc1NC(=O)CN(C)C1=NS(=O)(=O)c2ccccc21`?
MC4R barr agon: inactive; HTR2A ag: 14.8; MC4R antag cAMP: inactive; EBI2 antag: inactive; OPRM1 ag: inactive; HTR2A ag conf: inactive

Results for COc1cc(CNCCc2ccc(S(N)(=O)=O)cc2)ccc1OCc1ccc(Cl)cc1 ?
MC4R barr agon: inactive; HTR2A ag: inactive; MC4R antag cAMP: inactive; EBI2 antag: inactive
